Source: ChEMBL document CHEMBL4732208, “Discovery of novel N-alkylcytidines as promising antimicrobial agents” (Eur J Med Chem, 2021)
≈ marks a conversion by molar mass, not a printed value. Calls of active or inactive are those of the source. The calls are words filed in the database; no cut-off is given here.

Legend:
Staphylococcus aureus [1] = assay: Antibacterial activity against Staphylococcus aureus FDA 209 P; format: functional
Method in brief: (§1)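 Strains grown in modified Gause's nutrient medium N 2, inoculum 10⁶ cells/ml. Test compound dissolved in 50% aqueous methanol, added at ten volume percent of the medium. Growth controls: medium without additions, medium with solvent mixture, and clinical antibiotics (amikacin, ciprofloxacin, isoniazid, rifampicin, oxacillin, vancomycin).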

Staphylococcus aureus [2] = assay: Antibacterial activity against Staphylococcus aureus INA 00761; format: functional; method in brief: as §1
Bacillus subtilis = assay: Antibacterial activity against Bacillus subtilis ATCC 6633; format: functional; method in brief: as §1
[3] = test system: Mycolicibacterium smegmatis; assay: Antibacterial activity against Mycobacterium smegmatis mc2155; format: functional
Method in brief: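 Strains were grown in modified Gause's nutrient medium N 2 at 10⁶ cells/ml. The compound was dissolved in 50% aqueous methanol and added at 10 volume percent of the medium. Controls were untreated cultures, medium with the solvent mixture, and clinical antibiotics.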

[4] = test system: Leuconostoc mesenteroides; assay: Antibacterial activity against Leuconostoc mesenteroides VKPM B-4177; format: functional; method in brief: as §1
[5] = Cytotoxicity against human A549 cells by MTT assay; format: cell-based
Method in brief: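 Adherent A549 cells passaged in DMEM with 10% fetal calf serum and 2 mM glutamine, at 37 °C, 5% CO2, 90% humidity. MTT test. CC50 is the concentration that inhibits culture growth by 50%.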

Micrococcus luteus = assay: Antibacterial activity against Micrococcus luteus NCTC 8340; format: functional; method in brief: as §1
[6] = test system: Mycolicibacterium smegmatis; assay: Antibacterial activity against Mycobacterium smegmatis VKPM Ac-1339; format: functional; method in brief: as §1
[7] = Chemical stability of compound in pH 2.2 at 5 mg measured after 7 days by TLC analysis; format: physicochemical; conditions: pH 2.2, 168 h, time 7 day
Method in brief: (§2)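 Compound incubated at 37 °C in 0.2 M glycine/HCl (pH 2.2), 0.1 M potassium phosphate (pH 7.5) or 0.2 M glycine/NaOH (pH 9.0). Followed for 24 h and up to over a week.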

[8] = Chemical stability of compound in pH 7.5 at 5 mg measured after 7 days by TLC analysis; format: physicochemical; conditions: pH 7.5, 168 h, time 7 day; method in brief: as §2
[9] = Metabolic stability in human serum assessed as half life at 100 mM measured for 24 hrs by HPLC/TLC analysis; format: ADME, cell-free
[10] = Aqueous solubility of compound; format: physicochemical; conditions: buffer
[11] = Chemical stability of compound in pH 9 at 5 mg measured after 24 hrs by TLC analysis; format: physicochemical; conditions: pH 9, 24 h; method in brief: as §2
Microascus paisii = assay: Antifungal activity against Microascus-paisii SRX7729192 STG-103 assessed as reduction in fungal growth at 0.1 to 3.5 mM measured for 24 days by drop dilution assay relative to control; format: functional; conditions: dose 0.1-3.5 mM, time 24.0 day
Method in brief: (§3)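 Drop-dilution method. Suspension plated on CDA with or without compound (screening range 0.1–3.5 mM); 5-fluorocytosine positive control. Incubated at 26 °C. Inhibition % = (Dc−Dt)/Dc × 100 from colony diameters; triplicate, repeated at least twice.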

Aspergillus amoenus = assay: Antifungal activity against Aspergillus-amoenus SRX7729194 STG-106 assessed as reduction in fungal growth at 0.1 to 3.5 mM measured for 24 days by drop dilution assay relative to control; format: functional; conditions: dose 0.1-3.5 mM, time 24.0 day; method in brief: as §3
[12] = test system: Simplicillium lamellicola; assay: Antifungal activity against Simplicilium-lamellicola SRX772919 STG-96 assessed as reduction in fungal growth at 0.1 to 3.5 mM measured for 24 days by drop dilution assay relative to control; format: functional; conditions: dose 0.1-3.5 mM, time 24.0 day; method in brief: as §3
Aspergillus creber = assay: Antifungal activity against Aspergillus-creber SRX7729180 STG-57 assessed as reduction in fungal growth at 0.1 to 3.5 mM measured for 24 days by drop dilution assay relative to control; format: functional; conditions: dose 0.1-3.5 mM, time 24.0 day; method in brief: as §3
Aspergillus versicolor [13] = assay: Antifungal activity against Aspergillus versicolor SRX7729174 STG-25G assessed as reduction in fungal growth at 0.1 to 3.5 mM measured for 24 days by drop dilution assay relative to control; format: functional; conditions: dose 0.1-3.5 mM, time 24.0 day; method in brief: as §3
Aspergillus = assay: Antifungal activity against Aspergillus SRX7729186 STG-93W assessed as reduction in fungal growth at 0.1 to 3.5 mM measured for 24 days by drop dilution assay relative to control; format: functional; conditions: dose 0.1-3.5 mM, time 24.0 day; method in brief: as §3
[14] = test system: Cladosporium halotolerans; assay: Antifungal activity against Cladosporium-halotolerans SRX7729178 STG-52B assessed as reduction in fungal growth at 0.1 to 3.5 mM measured for 24 days by drop dilution assay relative to control; format: functional; conditions: dose 0.1-3.5 mM, time 24.0 day; method in brief: as §3
Aspergillus versicolor [15] = assay: Antifungal activity against Aspergillus versicolor SRX7729182 STG-25G assessed as reduction in fungal growth at 0.1 to 3.5 mM measured for 24 days by drop dilution assay relative to control; format: functional; conditions: dose 0.1-3.5 mM, time 24.0 day; method in brief: as §3
Alternaria chartarum = assay: Antifungal activity against Ulocladium chartarum SRX7729176 STG-36 assessed as reduction in fungal growth at 0.1 to 3.5 mM measured for 24 days by drop dilution assay relative to control; format: functional; conditions: dose 0.1-3.5 mM, time 24.0 day; method in brief: as §3
[16] = test system: Cladosporium parahalotolerans; assay: Antifungal activity against Cladosporium-parahalotolerans SRX7729188 STG-93B assessed as reduction in fungal growth at 0.1 to 3.5 mM measured for 24 days by drop dilution assay relative to control; format: functional; conditions: dose 0.1-3.5 mM, time 24.0 day; method in brief: as §3

Structure (SMILES)	MIC (Staphylococcus aureus [1]) [µM]	MIC (Staphylococcus aureus [2]) [µM]	MIC (Bacillus subtilis) [µM]	MIC [3] [µM]	MIC [4] [µM]	CC50 [5] [µM]	MIC (Micrococcus luteus) [µM]	MIC [6] [µM]	also measured
Cc1onc(-c2ccccc2)c1C(=O)N[C@@H]1C(=O)N2[C@@H]1SC(C)(C)[C@@H]2C(=O)O [OXACILLIN]	2.5 (≈ 1 µg/mL)	80 (≈ 32.1 µg/mL)	–	–	–	–	–	–	–
CCCCCCCCCCNc1ccn([C@@H]2O[C@H](CO)[C@@H](O)[C@H]2O)c(=O)n1	> 200	> 200	> 200	> 200	> 200	90	> 200	> 200	–
NNC(=O)c1ccncc1 [ISONIAZID]	–	–	–	29 (≈ 3.98 µg/mL)	–	–	–	2 (≈ 0.274 µg/mL)	–
CN[C@H](CC(C)C)C(=O)N[C@H]1C(=O)N[C@@H](CC(N)=O)C(=O)N[C@H]2C(=O)N[C@H]3C(=O)N[C@H](C(=O)N[C@H](C(=O)O)c4cc(O)cc(O)c4-c4cc3ccc4O)[C@H](O)c3ccc(c(Cl)c3)Oc3cc2cc(c3O[C@@H]2O[C@H](CO)[C@@H](O)[C@H](O)[C@H]2O[C@H]2C[C@](C)(N)[C@H](O)[C@H](C)O2)Oc2ccc(cc2Cl)[C@H]1O [VANCOMYCIN]	–	–	–	–	> 275	–	–	–	–
CCCCCCCCCCCCNc1nc(=O)n([C@H]2C[C@H](OC(=O)OCCOCCOCCO)[C@@H](CO)O2)cc1C	50 (≈ 29.3 µg/mL)	50 (≈ 29.3 µg/mL)	68 (≈ 39.8 µg/mL)	68 (≈ 39.8 µg/mL)	68 (≈ 39.8 µg/mL)	90	50 (≈ 29.3 µg/mL)	68 (≈ 39.8 µg/mL)	Stabilty [7]: Stable; Stabilty [8]: Stable; half-life [9]: ≥ 24 h; solubility [10]: Soluble; Stabilty [11]: Stable
CCCCCCCCNc1ccn([C@@H]2O[C@H](CO)[C@@H](O)[C@H]2O)c(=O)n1	> 200	> 200	> 200	> 200	> 200	90	> 200	> 200	–
Nc1nc(=O)[nH]cc1F	–	–	–	–	–	–	–	–	inhibition (Microascus paisii): Active; inhibition (Aspergillus amoenus): Active; inhibition [12]: Active; inhibition (Aspergillus creber): Active; inhibition (Aspergillus versicolor [13]): Active; inhibition (Aspergillus): Active; inhibition [14]: Active; inhibition (Aspergillus versicolor [15]): Active; inhibition (Alternaria chartarum): Active; inhibition [16]: Active
CCCCCCCCCCNc1nc(=O)n([C@H]2C[C@H](OC(=O)OCCOCCOCCO)[C@@H](CO)O2)cc1C	54 (≈ 30.1 µg/mL)	54 (≈ 30.1 µg/mL)	90 (≈ 50.2 µg/mL)	54 (≈ 30.1 µg/mL)	90 (≈ 50.2 µg/mL)	90	> 45	54 (≈ 30.1 µg/mL)	Stabilty [7]: Stable; Stabilty [8]: Stable; inhibition (Aspergillus amoenus): inactive; inhibition (Aspergillus creber): inactive; inhibition (Aspergillus versicolor [13]): inactive; inhibition (Aspergillus): inactive; half-life [9]: ≥ 24 h; inhibition [14]: inactive; solubility [10]: Soluble; inhibition (Aspergillus versicolor [15]): inactive; Stabilty [11]: Stable; inhibition (Alternaria chartarum): inactive; inhibition [16]: inactive
COCCOCCOCCNc1nc(=O)n([C@H]2C[C@H](O)[C@@H](CO)O2)cc1C	> 200	> 200	> 200	> 200	> 200	90	> 200	> 200	–
CO[C@H]1/C=C/O[C@@]2(C)Oc3c(C)c(O)c4c(O)c(c(/C=N/N5CCN(C)CC5)c(O)c4c3C2=O)NC(=O)/C(C)=C\C=C\[C@H](C)[C@H](O)[C@@H](C)[C@@H](O)[C@@H](C)[C@H](OC(C)=O)[C@@H]1C [RIFAMPIN]	–	–	–	5 (≈ 4.11 µg/mL)	–	–	–	10 (≈ 8.23 µg/mL)	–
Cc1cn([C@H]2C[C@H](O)[C@@H](CO)O2)c(=O)nc1NCCc1ccccc1	> 200	> 200	> 200	> 200	> 200	90	> 200	> 200	–
